Compound activity deposited in PubChem BioAssay by several laboratories.
Rows were chosen to be rich in hits. Some 4.9% of all compounds tested hit in one or more screens of this group.
STAT1 act-1: STAT1 signaling activators, primary screen, cell-based, HTS, luciferase reporter; NIH 3T3 STAT1-luciferase reporter, IFN-gamma, luminescence; 100% = IFN-gamma alone, no compound; activation (% of control), % at 5.5 µM; actives 2.6% (n = 200,000);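 active means activation above the screen-wide mean activation plus 3 SD, cut at about 130% in these data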
APP 5'UTR act: activators of APP 5'UTR luciferase reporter, primary screen, SH-SY5Y cells | activation, % at 2 µM | SH-SY5Y APP 5'UTR luciferase reporter, luminescence; zero percent = DMSO vehicle wells | AID 1276, 2008 | actives 1% (n = 190,000);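 active means activation above a set limit, based on mean plus 3 SD of controls, cut at about 140% in these data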
STAT3 inh: IL-6 driven STAT3 reporter inhibitors, primary screen, U3A cells, luciferase, luminescence, MLSCN library. IL-6 STAT3-luciferase reporter; host cell line lacks STAT1. inhibition, % at 5.5 µM. actives 0.89% (n = 190,000);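 active means inhibition above the mean inhibition across all screened compounds plus 3 SD, cut at about 44% in these data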
NF-kB expr up: activators of NF-kB expression in neurons, primary screen, cell-based, HTS; human neuronal cells, NF-kB reporter expression; hits give high values; fold change at 12.5 µM; actives 1.6% (n = 190,000); in the data active means fold change above about 3.3
STAT1 blocker: STAT1 signaling inhibitors, primary screen, cell-based, HTS, luciferase reporter; NIH 3T3 STAT1-luciferase reporter, IFN-gamma, luminescence; inhibition, % at 5.5 µM; actives 0.35% (n = 200,000); AID 920, 2007;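 active means inhibition above a set limit, the mean inhibition across all tested compounds plus 3 SD, cut at about 34% in these data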
STAT3 act-1: IL-6 driven STAT3 reporter potentiators, primary screen, U3A cells, luciferase, luminescence, MLSCN library. IL-6 STAT3-luciferase reporter; 100% = signal with IL-6 EC80 alone. activation (% of control), % at 5.6 µM. actives 0.91% (n = 190,000);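 active means activation above the screen-wide mean of compound activation plus 3 SD, cut at about 130% in these data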
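Test system: STAT3-luciferase reporter U3A cells; Detection: reporter luminescence signal; Times: 1 h compound pre-exposure, 6 h IL-6 stimulation, 37 °C; Benchmarks: IL-6-only high control; Also added: IL-6 stimulus at 33 ng/mL final.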
STAT3 act-2: STAT3 reporter potentiators, retest of hits, confirmation, U3A cells, luciferase, luminescence | IL-6 potentiation; U3A cells lack STAT1; 100 means same as IL-6 alone | potentiation (% of control), % at 5.7 µM | actives 64% (n = 1,200) | shares compounds with STAT3 act-1;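 active means percent activation of the STAT3 luciferase reporter above a set limit taken from the earlier primary screen, cut at about 130% in these data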
NFkB act 2: NF-kB reporter activators in human cells, counter-screen for STAT3 activator project; shares compounds with STAT3 act-1; NF-kappaB reporter activation; activation (% of control), % at 5.7 µM; actives 11% (n = 1,200); AID 1309, 2008; in the data active means activation above about 120%;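 further: reporter induced by TNF-alpha stimulation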
STAT1 act-2: STAT1 reporter activators, IFN-gamma induced, counter-screen for STAT3 activator project, cell-based, NIH 3T3, luciferase luminescence; activation (% of control), % at 5.7 µM; actives 13% (n = 1,200); AID 1318, 2008; shares compounds with STAT3 act-1; NIH 3T3 STAT1-luciferase reporter;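 active means activation above the solvent-only control well mean plus 3 SD, set per screening run, cut at about 120% in these data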
Each line names hits and unclear results; the compound was inactive in the other large screens (follow-up assays come after a bar, where shown).

COc1cc(/C=N/Nc2ccc(F)cc2F)cc(OC)c1OC	none
O=C/C(=C\Nc1ccc(C(=O)N2CCOCC2)cc1)c1nc2ccccc2o1	STAT3 act-1 160.8 | STAT3 act-2 153.4 | NFkB act 2 inactive | STAT1 act-2 inactive
Cc1ccc(C(C(=O)NCc2ccco2)N(C(=O)Cc2cccs2)c2cccnc2)cc1 (configuration not stated)	none
CN(C)C(CN1C(=O)C2CC=CCC2C1=O)c1cn(C)c2ccccc12 (configuration not stated)	STAT3 act-1 153 | STAT3 act-2 149 | NFkB act 2 inactive | STAT1 act-2 inactive
Cc1nc(C)c(C(=O)NNS(=O)(=O)c2ccc3ccccc3c2)s1	none
COc1ccc2nc(Nc3nc4cc5c(cc4s3)OCO5)sc2c1	none
CC(C(=O)Nc1cccc(S(=O)(=O)N2CCOCC2)c1)N1CCN(c2ccc(F)cc2)CC1 (configuration not stated)	none
O=C(c1cccc(Oc2ccccc2)c1)N1CCN(c2ccccn2)CC1	none
CCn1c(SC)nnc1-c1c[nH]c2ccccc12	none (no result: APP 5'UTR act)
CC1(C)CC(=O)C2=C(C1)Nc1ccccc1NC2c1cccnc1 (configuration not stated)	none (no result: STAT1 act-1, APP 5'UTR act, STAT3 inh, STAT1 blocker, STAT3 act-1)
CCCOc1ccc(C2NC(=S)NC(C)=C2C(=O)c2ccccc2)cc1OC (configuration not stated)	none
CCc1cccc(CC)c1NC(=S)N(CCN(C)C)C(C)c1cccnc1 (configuration not stated)	none
O=C(NCc1ccco1)c1cccn2c(=O)c3cc4ccccc4cc3nc12	STAT3 act-1 196 | STAT3 act-2 162 | NFkB act 2 inactive | STAT1 act-2 inactive
CN(C(=O)N1CCN(S(=O)(=O)c2ccccc2)CC1)c1ccccc1	none
Cc1ccccc1Cn1ccc(NC(=O)c2cc3ncc(Br)cn3n2)n1	none
Cc1cccc(NC(=O)C2=C(O)c3ccccc3N(C)S2(=O)=O)c1	STAT3 act-1 155 (no result: APP 5'UTR act) | STAT3 act-2 inactive | NFkB act 2 inactive | STAT1 act-2 inactive
COc1ccc(S(=O)(=O)Nc2c(C(=O)O)[nH]c3ccccc23)cc1OC	STAT3 act-1 141 | STAT3 act-2 165 | NFkB act 2 inactive | STAT1 act-2 inactive
Fc1cccc(-c2nnn3c2nc(Cl)c2ccccc23)c1	STAT3 act-1 165.1 | STAT3 act-2 183.2 | NFkB act 2 inactive | STAT1 act-2 inactive
Cc1cc(C)cc(C(=O)NCCCc2ccccc2)c1	none
COc1ccc(Cl)cc1C(=O)NNC(=O)CN1C(=O)C2CC=CCC2C1=O (configuration not stated)	none
CC(C)Sc1nc2c([nH]c3ccccc32)c(=O)n1C	STAT3 act-1 158.5 | STAT3 act-2 158.9 | NFkB act 2 inactive | STAT1 act-2 inactive
Cc1ccc(NC(=O)COC(=O)CNC(=O)c2ccc(Br)cc2)c(C)c1	none
Cc1ccc(-c2nc(N3CCOCC3)sc2C(=O)N2CCCCC2)cc1	none
O=C(Cn1c(C(F)(F)F)nc2ccccc21)OCC(=O)c1c[nH]c2ccccc12	STAT3 act-1 138 | STAT3 act-2 inactive | NFkB act 2 inactive | STAT1 act-2 inactive
COc1cccc(-n2c(SCC(N)=O)nc3c([nH]c4ccccc43)c2=O)c1	STAT3 act-1 143.1 | STAT3 act-2 158.4 | NFkB act 2 inactive | STAT1 act-2 inactive
O=C(O)c1[nH]c2ccccc2c1NS(=O)(=O)Cc1ccccc1	STAT3 act-1 155 | STAT3 act-2 165 | NFkB act 2 inactive | STAT1 act-2 inactive
O=C(C1CCCO1)N1CCN(c2c3c(nc4cc(-c5ccc(F)cc5)nn24)CCC3)CC1 (configuration not stated)	STAT3 act-1 137 | STAT3 act-2 inactive | NFkB act 2 inactive | STAT1 act-2 inactive
CN1CCN(c2ccccc2NC(=O)c2cc3ccccc3o2)CC1	STAT3 act-1 144 | STAT3 act-2 inactive | NFkB act 2 inactive | STAT1 act-2 inactive
O=C(/C(=C(\[O-])c1ccccc1)[n+]1ccc2ccccc2c1)c1ccc(Cl)cc1	STAT3 act-1 152 | STAT3 act-2 156 | NFkB act 2 inactive | STAT1 act-2 inactive
Fc1cccc2sc(Nc3nc4ccccc4s3)nc12	STAT3 act-1 177 | STAT3 act-2 210 | NFkB act 2 129 | STAT1 act-2 156
COc1ccc(N2CCN(Cc3nc(-c4ccccc4)no3)CC2)cc1	none
COc1cc([N+](=O)[O-])ccc1NC(=O)CN1CCOCC1	none
COc1ccc2c(c1)C1=NN(/C(C)=C/C(C)=O)C(c3cccc(F)c3)C1CC2 (configuration not stated)	none
CCn1c(=O)c(C(=O)NCCc2ccccc2)c(O)c2ccccc21	STAT3 act-1 137 | STAT3 act-2 134 | NFkB act 2 inactive | STAT1 act-2 inactive
COC(=O)c1[nH]c2cc(C)ccc2c1NC(=O)CN1CCCc2ccccc21	STAT3 act-1 156.3 | STAT3 act-2 142.8 | NFkB act 2 inactive | STAT1 act-2 137.0
O=C(Cc1nc2ccccc2[nH]1)c1ccc(Br)cc1	none
Oc1cccc2cc3cccc(O)c3c(O)c12	none
C=CCNc1sc(C(=O)c2ccccc2)c(N)c1-c1nc2ccccc2s1	STAT3 act-1 143 | STAT3 act-2 inactive | NFkB act 2 inactive | STAT1 act-2 inactive
Cc1ccc(-n2[nH]c(C)c(C=Nc3ccc(S(=O)(=O)N4CCOCC4)cc3)c2=O)c(C)c1	none
CCOc1ccc(/C=C/C(=O)c2cc(Br)ccc(=O)c2O)cc1	none
O=C(CCN1CCOCC1)N1CCc2c([nH]c3ccccc23)C1c1cccc(Cl)c1 (configuration not stated)	STAT3 act-1 142 | STAT3 act-2 172 | NFkB act 2 inactive | STAT1 act-2 inactive
O=C(COC(=O)CNS(=O)(=O)c1ccc(F)c(F)c1F)Nc1ccc(OC(F)F)cc1	none
CCCOc1ccc(N2CC(C(=O)NC3=NCCS3)CC2=O)cc1 (configuration not stated)	none
CCOc1ccc(CN2CCN(Cc3cccn3-c3ncccn3)CC2CCO)cc1 (configuration not stated)	none
Clc1ccccc1-c1ccc(/C=N/Nc2nncc(-c3ccccc3)n2)o1	STAT3 act-1 163 | STAT3 act-2 154 | NFkB act 2 inactive | STAT1 act-2 inactive
